Measurements from ChEMBL document CHEMBL4346684, “Synthesis and structure-bactericidal activity relationships of non-ketolides: 9-Oxime clarithromycin 11,12-cyclic carbonate featured with three-to eight-atom-length spacers at 3-OH” (Eur J Med Chem, 2019).
≈ marks a conversion by molar mass, not a printed value.

Legend:
Type in all cases: functional
Staphylococcus aureus [1] = experiment: Antimicrobial activity against inducibly erythromycin resistant Staphylococcus aureus PU64 expressing i-ermA incubated in CAMHB medium for 20 hrs by two-fold microbroth dilution method; details: PU64, 20 h
In short: (§1)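 Purified fresh Staphylococcus isolate at about 5×10^5 CFU/ml final in CAMHB, 35 °C for 20 h. […] Each run included ATCC strains and reference antibiotics as QC, plus an antibiotic-free growth control.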

[2] = test system: Staphylococcus epidermidis; experiment: Antimicrobial activity against Staphylococcus epidermidis E1 incubated in CAMHB medium for 20 hrs by two-fold microbroth dilution method; details: E1, 20 h
In short: (§2)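 Clinical isolates and ATCC strains, purified by plate activation and used fresh; inoculum about 5×10^5 CFU/ml final. Grown in CAMHB at 35 °C for 20 h.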

Staphylococcus aureus [3] = experiment: Antimicrobial activity against constitutively erythromycin resistant Staphylococcus aureus PU20 expressing c-ermC incubated in CAMHB medium for 20 hrs by two-fold microbroth dilution method; details: PU20, 20 h; in short: as §1
Streptococcus pneumoniae [4] = experiment: Antimicrobial activity against mef-encoded erythromycin resistant Streptococcus pneumoniae PU09 incubated in CAMHB medium for 20 to 24 hrs by two-fold microbroth dilution method
Streptococcus pneumoniae [5] = experiment: Antimicrobial activity against constitutively erythromycin resistant Streptococcus pneumoniae PU27 expressing c-erm incubated in CAMHB medium for 20 to 24 hrs by two-fold microbroth dilution method
In short: (§3)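 Purified fresh Streptococcus isolate at about 5×10^5 CFU/ml final in CAMHB with 5% horse serum, 35 °C for 20–24 h. […] Each run included ATCC strains and reference antibiotics as QC, plus an antibiotic-free growth control.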

Staphylococcus aureus [6] = experiment: Antimicrobial activity against erythromycin-susceptible Staphylococcus aureus ATCC 29213 incubated in CAMHB medium for 20 hrs by two-fold microbroth dilution method; details: ATCC 29213, 20 h; in short: as §2
Staphylococcus aureus [7] = experiment: Antimicrobial activity against inducibly erythromycin-resistant Staphylococcus aureus PU32 expressing i-ermA incubated in CAMHB medium for 20 hrs by two-fold microbroth dilution method; details: PU32, 20 h; in short: as §1
Streptococcus pyogenes [8] = experiment: Antimicrobial activity against constitutively erythromycin resistant Streptococcus pyogenes A2 expressing c-erm incubated in CAMHB medium for 20 to 24 hrs by two-fold microbroth dilution method; in short: as §3
Streptococcus pneumoniae [9] = experiment: Antimicrobial activity against erythromycin-susceptible Streptococcus pneumoniae ATCC 49619 incubated in CAMHB medium for 20 to 24 hrs by two-fold microbroth dilution method
Streptococcus pyogenes [10] = experiment: Antimicrobial activity against erythromycin-susceptible Streptococcus pyogenes A3 incubated in CAMHB medium for 20 to 24 hrs by two-fold microbroth dilution method
Staphylococcus aureus [11] = experiment: Bactericidal activity against inducibly erythromycin-resistant and methicillin resistant Staphylococcus aureus PU32 expressing i-ermA assessed as reduction in colony formation incubated in CAMHB medium for 20 hrs followed by 24 hrs subculturing in the medium without test compound
Haemophilus influenzae [12] = experiment: Ratio of MBC to MIC for azithromycin-susceptible Haemophilus influenzae ATCC 49247
Haemophilus influenzae [13] = experiment: Antimicrobial activity against azithromycin-susceptible Haemophilus influenzae ATCC 49247 incubated in HTM broth medium for 20 to 24 hrs by two-fold microbroth dilution method
Streptococcus pneumoniae [14] = experiment: Bactericidal activity against erythromycin-susceptible Streptococcus pneumoniae ATCC 49619 assessed as reduction in colony formation incubated in CAMHB medium for 20 to 24 hrs followed by 24 hrs subculturing in the medium without test compound
Streptococcus pneumoniae [15] = experiment: Ratio of MBC to MIC for mef-encoded erythromycin resistant Streptococcus pneumoniae PU09
Staphylococcus aureus [16] = experiment: Antimicrobial activity against inducibly erythromycin-resistant and methicillin resistant Staphylococcus aureus PU32 expressing i-ermA incubated in CAMHB medium for 20 hrs by two-fold microbroth dilution method; details: PU32, 20 h
In short: (§4)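 Purified fresh Staphylococcus isolate at about 5×10^5 CFU/ml final in CAMHB, 35 °C for 20 h. Each run included ATCC strains and reference antibiotics as QC, plus an antibiotic-free growth control.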

Haemophilus influenzae [17] = experiment: Bactericidal activity against azithromycin-susceptible Haemophilus influenzae ATCC 49247 assessed as reduction in colony formation incubated in HTM broth medium for 20 to 24 hrs followed by 24 hrs subculturing in the medium without test compound
Streptococcus pyogenes [18] = experiment: Bactericidal activity against inducibly erythromycin resistant Streptococcus pyogenes 01-968 expressing i-ermA assessed as reduction in colony formation incubated in CAMHB medium for 20 to 24 hrs followed by 24 hrs subculturing in the medium without test compound
Staphylococcus aureus [19] = experiment: Antimicrobial activity against constitutively erythromycin resistant and methicillin resistant Staphylococcus aureus PU20 expressing c-ermC incubated in CAMHB medium for 20 hrs by two-fold microbroth dilution method; details: PU20, 20 h; in short: as §4
Streptococcus pyogenes [20] = experiment: Ratio of MBC to MIC for inducibly erythromycin resistant Streptococcus pyogenes 01-968 expressing i-ermA
Streptococcus pneumoniae [21] = experiment: Ratio of MBC to MIC for erythromycin-susceptible Streptococcus pneumoniae ATCC 49619
Streptococcus pneumoniae [22] = experiment: Bactericidal activity against mef-encoded erythromycin resistant Streptococcus pneumoniae PU09 assessed as reduction in colony formation incubated in CAMHB medium for 20 to 24 hrs followed by 24 hrs subculturing in the medium without test compound
Streptococcus pyogenes [23] = experiment: Antimicrobial activity against inducibly erythromycin resistant Streptococcus pyogenes 01-968 expressing i-ermA incubated in CAMHB medium for 20 to 24 hrs by two-fold microbroth dilution method
Staphylococcus aureus [24] = experiment: Bactericidal activity against constitutively erythromycin resistant and methicillin-resistant Staphylococcus aureus PU20 expressing c-ermC assessed as reduction in colony formation incubated in CAMHB medium for 20 hrs followed by 24 hrs subculturing in the medium without test compound

Structure (SMILES)	MIC (Staphylococcus aureus [1]) [µg/mL]	MIC [2] [µg/mL]	MIC (Staphylococcus aureus [3]) [µg/mL]	MIC (Streptococcus pneumoniae [4]) [µg/mL]	MIC (Streptococcus pneumoniae [5]) [µg/mL]	MIC (Staphylococcus aureus [6]) [µg/mL]	MIC (Staphylococcus aureus [7]) [µg/mL]	MIC (Streptococcus pyogenes [8]) [µg/mL]	MIC (Streptococcus pneumoniae [9]) [µg/mL]	MIC (Streptococcus pyogenes [10]) [µg/mL]	MBC (Staphylococcus aureus [11]) [µg/mL]	Ratio (Haemophilus influenzae [12])	MIC (Haemophilus influenzae [13]) [µg/mL]	MBC (Streptococcus pneumoniae [14]) [µg/mL]	Ratio (Streptococcus pneumoniae [15])	MIC (Staphylococcus aureus [16]) [µg/mL]	MBC (Haemophilus influenzae [17]) [µg/mL]	MBC (Streptococcus pyogenes [18]) [µg/mL]	MIC (Staphylococcus aureus [19]) [µg/mL]	Ratio (Streptococcus pyogenes [20])	further results
C=CCO/N=C1\[C@H](C)C[C@@](C)(OC)[C@H](O[C@@H]2O[C@H](C)C[C@H](N(C)C)[C@H]2O)[C@@H](C)[C@H](OCC#Cc2ccc(N)nc2)[C@@H](C)C(=O)O[C@H](CC)[C@@]2(C)OC(=O)O[C@@H]2[C@H]1C	256 (≈ 320 µM)	256 (≈ 320 µM)	256 (≈ 320 µM)	4 (≈ 4.99 µM)	64 (≈ 79.9 µM)	32 (≈ 40 µM)	256 (≈ 320 µM)	64 (≈ 79.9 µM)	2 (≈ 2.5 µM)	4 (≈ 4.99 µM)	–	–	–	–	–	–	–	–	–	–	–
CC[C@H]1OC(=O)[C@H](C)[C@@H](OC(=O)CCNCCNc2cc3c(=O)c(C(=O)O)cn(C4CC4)c3cc2Cl)[C@H](C)[C@@H](O[C@@H]2O[C@H](C)C[C@H](N(C)C)[C@H]2O)[C@](C)(OC)C[C@@H](C)/C(=N\OC)[C@H](C)[C@H]2OC(=O)O[C@@]21C	–	–	–	8 (≈ 7.84 µM)	–	–	–	–	2 (≈ 1.96 µM)	–	> 256	1	128 (≈ 125 µM)	4 (≈ 3.92 µM)	1	256 (≈ 251 µM)	128 (≈ 125 µM)	32 (≈ 31.4 µM)	> 256	2	Ratio (Streptococcus pneumoniae [21]): 2; MBC (Streptococcus pneumoniae [22]): 8 µg/mL (≈ 7.84 µM); MIC (Streptococcus pyogenes [23]): 16 µg/mL (≈ 15.7 µM)
C=CCO/N=C1\[C@H](C)C[C@@](C)(OC)[C@H](O[C@@H]2O[C@H](C)C[C@H](N(C)C)[C@H]2O)[C@@H](C)[C@H](OCC#Cc2cncc(C#N)c2)[C@@H](C)C(=O)O[C@H](CC)[C@@]2(C)OC(=O)O[C@@H]2[C@H]1C	128 (≈ 158 µM)	256 (≈ 316 µM)	128 (≈ 158 µM)	8 (≈ 9.86 µM)	64 (≈ 78.9 µM)	64 (≈ 78.9 µM)	128 (≈ 158 µM)	128 (≈ 158 µM)	4 (≈ 4.93 µM)	4 (≈ 4.93 µM)	–	–	–	–	–	–	–	–	–	–	–
C=CCO/N=C1\[C@H](C)C[C@@](C)(OC)[C@H](O[C@@H]2O[C@H](C)C[C@H](N(C)C)[C@H]2O)[C@@H](C)[C@H](OCC#Cc2ccc(N)cn2)[C@@H](C)C(=O)O[C@H](CC)[C@@]2(C)OC(=O)O[C@@H]2[C@H]1C	> 256	> 256	> 256	8 (≈ 9.99 µM)	64 (≈ 79.9 µM)	64 (≈ 79.9 µM)	128 (≈ 160 µM)	128 (≈ 160 µM)	4 (≈ 4.99 µM)	4 (≈ 4.99 µM)	–	–	–	–	–	–	–	–	–	–	–
C=CCO/N=C1\[C@H](C)C[C@@](C)(OC)[C@H](O[C@@H]2O[C@H](C)C[C@H](N(C)C)[C@H]2O)[C@@H](C)[C@H](O)[C@@H](C)C(=O)O[C@H](CC)[C@@]2(C)OC(=O)O[C@@H]2[C@H]1C	> 256	> 256	> 256	16 (≈ 23.9 µM)	128 (≈ 191 µM)	128 (≈ 191 µM)	> 256	128 (≈ 191 µM)	8 (≈ 11.9 µM)	16 (≈ 23.9 µM)	–	–	–	–	–	–	–	–	–	–	–
CC[C@H]1OC(=O)[C@H](C)[C@@H](OC(=O)CCNCCCc2ccc3c(c2)c(=O)c(C(=O)O)cn3C2CC2)[C@H](C)[C@@H](O[C@@H]2O[C@H](C)C[C@H](N(C)C)[C@H]2O)[C@](C)(OC)C[C@@H](C)/C(=N\OC)[C@H](C)[C@H]2OC(=O)O[C@@]21C	–	–	–	4 (≈ 4.06 µM)	–	–	–	–	0.5 (≈ 0.508 µM)	–	> 256	2	128 (≈ 130 µM)	1 (≈ 1.02 µM)	1	128 (≈ 130 µM)	256 (≈ 260 µM)	32 (≈ 32.5 µM)	128 (≈ 130 µM)	1	MBC (Staphylococcus aureus [24]): > 256 µg/mL; Ratio (Streptococcus pneumoniae [21]): 2; MBC (Streptococcus pneumoniae [22]): 4 µg/mL (≈ 4.06 µM); MIC (Streptococcus pyogenes [23]): 32 µg/mL (≈ 32.5 µM)
